Experimental data from ChEMBL document CHEMBL1649283, “In vitro activities of piperaquine, lumefantrine, and dihydroartemisinin in Kenyan Plasmodium falciparum isolates and polymorphisms in pfcrt and pfmdr1” (Antimicrob Agents Chemother, 2009).

Legend:
Format in all cases: functional, organism-based
Plasmodium falciparum [1] = experiment: Antiplasmodial activity against Plasmodium falciparum clinical isolate after 18 hrs by [3H]hypoxanthine incorporation assay
Procedure, shortened: (§1)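 Kenyan field isolates, culture-adapted in long term (some cryopreserved first), grown in RPMI 1640 with 15% human serum, HEPES, bicarbonate, glutamine and pABA. Genotyped at pfcrt 76 and pfmdr1 86 from dried blood spots. Threefold dilutions; 0.5% parasitemia, 1.5% hematocrit; 66 h at 37°C in 5% O2/5% CO2/90% N2, then [3H]hypoxanthine for 18 h. IC50 by nonlinear regression; each isolate measured twice.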

Plasmodium falciparum [2] = experiment: Antiplasmodial activity against Plasmodium falciparum harboring wild type pfcrt-76 and wild type pfmdr-1-86 gene after 18 hrs by [3H]hypoxanthine incorporation assay; procedure, shortened: as §1
Plasmodium falciparum [3] = experiment: Antiplasmodial activity against Plasmodium falciparum harboring mutant pfmdr-1-86 gene after 18 hrs by [3H]hypoxanthine incorporation assay; procedure, shortened: as §1
Plasmodium falciparum [4] = experiment: Antiplasmodial activity against Plasmodium falciparum harboring mutant pfcrt-76 gene after 18 hrs by [3H]hypoxanthine incorporation assay; procedure, shortened: as §1
Plasmodium falciparum [5] = experiment: Antiplasmodial activity against multidrug-resistant Plasmodium falciparum […] after 18 hrs by [3H]hypoxanthine incorporation assay
Procedure, shortened: (§2)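 Reference strains (multidrug-resistant V1S, drug-sensitive 3D7) in RPMI 1640 with 15% human serum. Threefold drug dilutions; 0.5% parasitemia, 1.5% hematocrit; 66 h at 37°C under 5% O2/5% CO2/90% N2, then [3H]hypoxanthine added for 18 h, freeze-thaw lysis, counting. IC50 by nonlinear regression of dose-response; four determinations per strain.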

Plasmodium falciparum [6] = experiment: Antiplasmodial activity against Plasmodium falciparum harboring wild type pfcrt-76 and mutant pfmdr-1-86 gene after 18 hrs by [3H]hypoxanthine incorporation assay; procedure, shortened: as §1
Plasmodium falciparum [7] = experiment: Antiplasmodial activity against multidrug-sensitive Plasmodium falciparum 3D7 after 18 hrs by [3H]hypoxanthine incorporation assay; procedure, shortened: as §2
Plasmodium falciparum [8] = experiment: Antiplasmodial activity against Plasmodium falciparum harboring mutant pfcrt-76 and mutant pfmdr-1-86 gene after 18 hrs by [3H]hypoxanthine incorporation assay; procedure, shortened: as §1
Plasmodium falciparum [9] = experiment: Antiplasmodial activity against Plasmodium falciparum harboring mutant pfcrt-76 and wild type pfmdr-1-86 gene after 18 hrs by [3H]hypoxanthine incorporation assay; procedure, shortened: as §1
Plasmodium falciparum [10] = experiment: Antiplasmodial activity against Plasmodium falciparum harboring wild type and mutant pfmdr-1-86 gene after 18 hrs by [3H]hypoxanthine incorporation assay; procedure, shortened: as §1
Plasmodium falciparum [11] = experiment: Antiplasmodial activity against Plasmodium falciparum harboring wild type and mutant pfcrt-76 gene after 18 hrs by [3H]hypoxanthine incorporation assay; procedure, shortened: as §1
Plasmodium falciparum [12] = experiment: Antiplasmodial activity against Plasmodium falciparum harboring wild type pfmdr-1-86 gene after 18 hrs by [3H]hypoxanthine incorporation assay; procedure, shortened: as §1
Plasmodium falciparum [13] = experiment: Antiplasmodial activity against Plasmodium falciparum harboring wild type pfcrt-76 gene after 18 hrs by [3H]hypoxanthine incorporation assay; procedure, shortened: as §1

Row | Structure (SMILES) | IC50 (Plasmodium falciparum [1]) [nM] | IC50 (Plasmodium falciparum [2]) [nM] | IC50 (Plasmodium falciparum [3]) [nM] | IC50 (Plasmodium falciparum [4]) [nM] | IC50 (Plasmodium falciparum [5]) [nM] | IC50 (Plasmodium falciparum [6]) [nM] | IC50 (Plasmodium falciparum [7]) [nM] | IC50 (Plasmodium falciparum [8]) [nM] | IC50 (Plasmodium falciparum [9]) [nM] | IC50 (Plasmodium falciparum [10]) [nM] | IC50 (Plasmodium falciparum [11]) [nM] | IC50 (Plasmodium falciparum [12]) [nM] | IC50 (Plasmodium falciparum [13]) [nM]
1 | CCCCN(CCCC)CC(O)c1cc(Cl)cc2c1-c1ccc(Cl)cc1/C2=C/c1ccc(Cl)cc1 (configuration not stated) [LUMEFANTRINE] | 50 | 173 | 43 | 43 | 24 | 63 | 96 | 31 | 99 | 57 | 67 | 124 | –
2 | C[C@H]1[C@@H](O)O[C@@H]2O[C@@]3(C)CC[C@H]4[C@H](C)CC[C@@H]1[C@@]24OO3 [ARTENIMOL] | 2 | – | 2 | < 25 | 2 | – | 2 | – | – | – | – | 3 | –
3 | CCN(CC)CCCC(C)Nc1ccnc2cc(Cl)ccc12 (configuration not stated) [CHLOROQUINE] | – | – | – | 57 | – | – | – | 72 | 54 | – | 21 | – | –
4 | Clc1ccc2c(N3CCN(CCCN4CCN(c5ccnc6cc(Cl)ccc56)CC4)CC3)ccnc2c1 [PIPERAQUINE] | 32 | – | – | 38 | 42 | – | 27 | – | – | – | – | – | 35
